Reference: ChEMBL document CHEMBL1138372, “Design, synthesis, and biological evaluation of new (2E,6E)-10-(dimethylamino)-3,7-dimethyl-2,6-decadien-1-ol ethers as inhibitors of human and Trypanosoma cruzi oxidosqualene cyclase” (Bioorg Med Chem Lett, 2007)
Activity calls are given as the source filed them. No cut-off for these calls is given here.

What was measured:
NIH3T3 [1] = test: Inhibition of sterol biosynthesis in Swiss Albino mouse 3T3 cells assessed as incorporation of [2-14C]acetate in cholesterol at 1 uM; format: functional; set-up: scale not given: the % may be the effect or the level left
In short: (§1)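 3T3 fibroblasts (7×10^4 cells) were grown 24 h in DMEM with 10% lipid-depleted serum, then preincubated 3 h with inhibitor. [2-14C]acetate (1 uCi/well) was added for a further 3 h. Cells were lysed in 0.1 N NaOH and saponified in methanolic KOH (1 h, 80 °C). Nonsaponifiable lipids were extracted and separated by TLC against sterol standards. Label is given as % of total radioactivity in sterols, mean ± SD of two experiments in duplicate.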

NIH3T3 [2] = test: Inhibition of sterol biosynthesis in Swiss Albino mouse 3T3 cells assessed as incorporation of [2-14C]acetate in lanosterol at 1 uM; format: functional; set-up: scale not given: the % may be the effect or the level left; in short: as §1
NIH3T3 [3] = test: Inhibition of sterol biosynthesis in Swiss Albino mouse 3T3 cells assessed as incorporation of [2-14C]acetate in […]-dioxidosqualene at 1 uM; format: functional; set-up: scale not given: the % may be the effect or the level left; in short: as §1
NIH3T3 [4] = test: Inhibition of sterol biosynthesis in Swiss Albino mouse 3T3 cells assessed as incorporation of [2-14C]acetate in 2,3-oxidosqualene at 1 uM; format: functional; set-up: scale not given: the % may be the effect or the level left; in short: as §1
NIH3T3 [5] = test: Inhibition of sterol biosynthesis in Swiss Albino mouse 3T3 cells assessed as incorporation of [2-14C]acetate in squalene at 1 uM; format: functional; set-up: scale not given: the % may be the effect or the level left; in short: as §1
NIH3T3 [6] = test: Inhibition of sterol biosynthesis in Swiss Albino mouse 3T3 cells assessed as decrease in incorporation of [2-14C]acetate in cholesterol at 50 uM; format: functional; set-up: scale not given: the % may be the effect or the level left; in short: as §1
Trypanosoma cruzi = test: Inhibition of Trypanosoma cruzi oxidosqualene cyclase at 10 uM
[7] = biological target: T1, Lanosterol synthase (Pneumocystis carinii) (UniProt Q96WJ0); test: Inhibition of Pneumocystis carinii oxidosqualene cyclase at 10 uM
T1 sequence (whole entry): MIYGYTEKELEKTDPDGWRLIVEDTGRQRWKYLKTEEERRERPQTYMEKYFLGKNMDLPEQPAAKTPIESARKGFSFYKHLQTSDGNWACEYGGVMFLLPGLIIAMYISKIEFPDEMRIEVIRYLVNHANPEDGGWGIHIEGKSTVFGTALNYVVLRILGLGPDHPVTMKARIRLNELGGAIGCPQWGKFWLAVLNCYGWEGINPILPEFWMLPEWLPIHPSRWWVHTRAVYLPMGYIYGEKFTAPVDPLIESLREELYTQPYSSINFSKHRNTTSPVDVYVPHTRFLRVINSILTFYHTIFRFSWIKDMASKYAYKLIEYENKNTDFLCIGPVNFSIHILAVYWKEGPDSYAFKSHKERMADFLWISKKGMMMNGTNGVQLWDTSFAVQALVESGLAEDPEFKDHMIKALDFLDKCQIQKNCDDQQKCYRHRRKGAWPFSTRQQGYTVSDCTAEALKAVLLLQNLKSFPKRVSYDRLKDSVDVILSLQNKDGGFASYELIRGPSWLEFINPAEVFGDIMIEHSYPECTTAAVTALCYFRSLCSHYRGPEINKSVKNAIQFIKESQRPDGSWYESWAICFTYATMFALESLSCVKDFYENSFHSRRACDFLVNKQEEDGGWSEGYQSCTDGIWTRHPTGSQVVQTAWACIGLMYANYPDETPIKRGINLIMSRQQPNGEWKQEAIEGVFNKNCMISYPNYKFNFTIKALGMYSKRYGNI

[8] = biological target: T2, Lanosterol synthase (Homo sapiens) (UniProt P48449); test: Inhibition of human oxidosqualene cyclase expressed in Pichia pastoris cells at 10 uM
T2 sequence (whole entry): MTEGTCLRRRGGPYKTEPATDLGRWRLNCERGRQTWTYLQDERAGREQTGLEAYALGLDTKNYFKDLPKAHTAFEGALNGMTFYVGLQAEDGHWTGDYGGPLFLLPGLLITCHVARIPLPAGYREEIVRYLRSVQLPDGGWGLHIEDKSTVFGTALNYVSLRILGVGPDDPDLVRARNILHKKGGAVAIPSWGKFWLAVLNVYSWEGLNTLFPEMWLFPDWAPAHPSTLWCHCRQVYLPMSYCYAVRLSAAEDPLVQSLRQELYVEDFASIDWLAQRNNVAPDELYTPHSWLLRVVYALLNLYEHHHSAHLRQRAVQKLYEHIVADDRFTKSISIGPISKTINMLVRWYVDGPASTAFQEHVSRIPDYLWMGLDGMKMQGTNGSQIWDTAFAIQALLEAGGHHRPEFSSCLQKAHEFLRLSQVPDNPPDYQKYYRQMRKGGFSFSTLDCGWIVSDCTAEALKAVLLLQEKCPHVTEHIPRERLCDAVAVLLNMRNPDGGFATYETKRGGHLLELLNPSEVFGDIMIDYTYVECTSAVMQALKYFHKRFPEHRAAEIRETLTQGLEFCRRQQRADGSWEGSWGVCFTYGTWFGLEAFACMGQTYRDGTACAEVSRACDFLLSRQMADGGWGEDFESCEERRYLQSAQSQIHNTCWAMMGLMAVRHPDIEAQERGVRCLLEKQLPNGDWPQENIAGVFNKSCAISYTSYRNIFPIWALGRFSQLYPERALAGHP

Lanosterol synthase [9] = biological target: T3, Lanosterol synthase (Pneumocystis carinii, UniProt Q96WJ0); test: Inhibition of Pneumocystis carinii oxidosqualene cyclase
T3 sequence (Q96WJ0 whole entry): T1 sequence (whole entry)

[10] = biological target: T4, Lanosterol synthase ERG7 (Saccharomyces cerevisiae S288c) (UniProt P38604); test: Inhibition of Saccharomyces cerevisiae oxidosqualene cyclase at 10 uM
T4 sequence (whole entry): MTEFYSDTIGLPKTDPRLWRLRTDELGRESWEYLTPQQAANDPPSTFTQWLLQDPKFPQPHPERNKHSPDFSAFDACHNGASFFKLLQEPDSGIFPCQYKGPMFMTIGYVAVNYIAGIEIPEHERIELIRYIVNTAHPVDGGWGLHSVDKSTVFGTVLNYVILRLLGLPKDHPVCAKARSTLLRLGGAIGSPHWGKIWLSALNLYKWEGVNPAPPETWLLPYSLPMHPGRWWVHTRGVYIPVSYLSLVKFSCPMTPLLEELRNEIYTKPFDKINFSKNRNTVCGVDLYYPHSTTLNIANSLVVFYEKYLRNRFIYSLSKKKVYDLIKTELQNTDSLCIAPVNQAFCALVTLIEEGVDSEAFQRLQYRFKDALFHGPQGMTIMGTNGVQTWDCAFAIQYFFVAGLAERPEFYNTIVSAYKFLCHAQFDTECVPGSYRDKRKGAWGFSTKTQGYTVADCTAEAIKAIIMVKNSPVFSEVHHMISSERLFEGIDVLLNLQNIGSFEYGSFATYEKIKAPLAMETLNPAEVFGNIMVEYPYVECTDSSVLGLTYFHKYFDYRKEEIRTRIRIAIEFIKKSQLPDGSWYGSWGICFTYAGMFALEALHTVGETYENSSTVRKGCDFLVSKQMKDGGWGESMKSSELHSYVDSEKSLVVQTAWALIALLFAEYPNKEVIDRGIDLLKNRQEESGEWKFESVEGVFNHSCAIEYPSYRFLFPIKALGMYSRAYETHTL

[11] = Inhibition of Trypanosoma cruzi oxidosqualene cyclase
Lanosterol synthase ERG7 = biological target: T5, Lanosterol synthase ERG7 (Saccharomyces cerevisiae S288c, UniProt P38604); test: Inhibition of Saccharomyces cerevisiae oxidosqualene cyclase
T5 sequence (P38604 whole entry): T4 sequence (whole entry)

Lanosterol synthase [12] = biological target: T6, Lanosterol synthase (Homo sapiens, UniProt P48449); test: Inhibition of human oxidosqualene cyclase expressed in Pichia pastoris cells
T6 sequence (P48449 whole entry): T2 sequence (whole entry)

## C/C(=C\COCCCc1ccccc1)CC/C=C(\C)CCC(=O)N(C)C
NIH3T3 [1]
  Activity: 84.6%
NIH3T3 [2]
  Activity: 3.2%
NIH3T3 [3]
  Activity: 2.8%
NIH3T3 [4]
  Activity: 4.6%
NIH3T3 [5]
  Activity: 4.8%
NIH3T3 [6]
  Activity: >50%
Trypanosoma cruzi
  inhibition: < 20%
[7]
  inhibition: < 20%
[8]
  inhibition: < 20%

## C/C(=C\COCCCc1cccc2ccccc12)CC/C=C(\C)CCCN(C)C
Lanosterol synthase [9]
  IC50: 10000 nM
NIH3T3 [1]
  Activity: 72.7%
NIH3T3 [2]
  Activity: 5%
NIH3T3 [3]
  Activity: 3.2%
NIH3T3 [4]
  Activity: 12.5%
NIH3T3 [5]
  Activity: 6.6%
NIH3T3 [6]
  Activity: 30%
Trypanosoma cruzi
  inhibition: < 20%
[10]
  Activity: inactive
[8]
  inhibition: < 20%

## CCCCCCOC/C=C(\C)CC/C=C(\C)CCCN(C)C
[11]
  IC50: 2700 nM
Lanosterol synthase [9]
  IC50: 360 nM
Lanosterol synthase ERG7
  IC50: 1780 nM
Lanosterol synthase [12]
  IC50: 850 nM
NIH3T3 [1]
  Activity: 35.5%
NIH3T3 [2]
  Activity: 7.9%
NIH3T3 [3]
  Activity: 22.3%
NIH3T3 [4]
  Activity: 29.6%
NIH3T3 [5]
  Activity: 4.6%

## C/C(=C\COCCCc1ccccc1)CC/C=C(\C)CCCN(C)C
[11]
  IC50: 470 nM
Lanosterol synthase [9]
  IC50: 330 nM
Lanosterol synthase ERG7
  IC50: 450 nM
Lanosterol synthase [12]
  IC50: 1100 nM
NIH3T3 [1]
  Activity: 31.3%
NIH3T3 [2]
  Activity: 5.5%
NIH3T3 [3]
  Activity: 30.4%
NIH3T3 [4]
  Activity: 27.9%
NIH3T3 [5]
  Activity: 5.5%

## C/C(=C\CO)CC/C=C(\C)CCCN(C)C
NIH3T3 [1]
  Activity: 88.2%
NIH3T3 [2]
  Activity: 2.5%
NIH3T3 [3]
  Activity: 1.3%
NIH3T3 [4]
  Activity: 3.9%
NIH3T3 [5]
  Activity: 4.1%
NIH3T3 [6]
  Activity: 30%
Trypanosoma cruzi
  inhibition: < 20%
[7]
  inhibition: < 20%
[10]
  Activity: inactive
[8]
  inhibition: < 20%

## C/C(=C\COCCCc1ccc(-c2ccccc2)cc1)CC/C=C(\C)CCCN(C)C
[11]
  IC50: 7400 nM
Lanosterol synthase [9]
  IC50: 1700 nM
Lanosterol synthase [12]
  IC50: 4500 nM
NIH3T3 [1]
  Activity: 53.2%
NIH3T3 [2]
  Activity: 6.4%
NIH3T3 [3]
  Activity: 18%
NIH3T3 [4]
  Activity: 17.5%
NIH3T3 [5]
  Activity: 4.9%
[10]
  inhibition: < 20%
